For test [1], the target named is T1, Delta-type opioid receptor (Homo sapiens, UniProt P41143). Nature of the test: Displacement of [3H]DPDPE from cloned human delta opioid receptor. An outline of the steps: (§1)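 Radioligand competition binding at cloned human receptors: [³H]DAMGO for mu, [³H]DPDPE for delta, [³H]U69593 for kappa. Ki is the concentration giving half-maximal inhibition of tracer binding.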

In another test the target is Mu-type opioid receptor (Homo sapiens, UniProt P35372). Nature of the test: Displacement of [3H]DAMGO from cloned human mu opioid receptor. The method, boiled down:
as §1
A general note: In a radioligand displacement assay an active substance lowers the binding of a labelled ligand.

Test [2] concerns the target Kappa-type opioid receptor (Homo sapiens, UniProt P41145). Nature of the test: Displacement of [3H]U-69593 from cloned human kappa opioid receptor. An outline of the steps: as §1
Test [3] concerns the target Opioid receptors; mu & delta (Homo sapiens) (UniProt P41143+P35372). Nature of the test: Selectivity for cloned human mu opioid receptor over delta opioid receptor. The class given is protein assay.
For test [4], the target named is Opioid receptors; delta & kappa (Homo sapiens) (UniProt P41145+P41143). Nature of the test: Selectivity for cloned human kappa opioid receptor over delta opioid receptor. It is filed as protein assay.
Opioid receptors; delta & kappa (Homo sapiens), sequence (P41143 whole entry, looked up): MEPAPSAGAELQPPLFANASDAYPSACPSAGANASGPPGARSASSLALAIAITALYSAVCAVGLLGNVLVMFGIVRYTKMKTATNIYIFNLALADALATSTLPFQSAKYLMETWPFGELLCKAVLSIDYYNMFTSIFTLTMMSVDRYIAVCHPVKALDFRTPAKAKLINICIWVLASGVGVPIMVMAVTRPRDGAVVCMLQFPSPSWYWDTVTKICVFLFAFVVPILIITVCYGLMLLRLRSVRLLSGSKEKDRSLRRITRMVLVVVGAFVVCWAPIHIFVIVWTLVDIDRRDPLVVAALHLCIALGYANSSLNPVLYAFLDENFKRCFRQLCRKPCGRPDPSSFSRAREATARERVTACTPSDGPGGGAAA
Opioid receptors; delta & kappa (Homo sapiens), sequence (P41145 whole entry, looked up): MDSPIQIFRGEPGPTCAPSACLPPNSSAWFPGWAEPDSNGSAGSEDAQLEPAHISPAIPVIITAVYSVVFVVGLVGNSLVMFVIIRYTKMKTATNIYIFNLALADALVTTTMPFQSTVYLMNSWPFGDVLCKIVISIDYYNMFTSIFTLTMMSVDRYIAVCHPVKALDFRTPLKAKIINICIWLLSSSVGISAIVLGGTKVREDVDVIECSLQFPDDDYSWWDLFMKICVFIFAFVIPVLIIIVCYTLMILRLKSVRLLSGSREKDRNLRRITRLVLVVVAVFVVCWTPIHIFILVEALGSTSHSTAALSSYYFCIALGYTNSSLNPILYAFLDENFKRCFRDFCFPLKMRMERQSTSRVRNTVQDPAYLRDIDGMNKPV
Test [5] addresses T1, Delta-type opioid receptor. Nature of the test: Agonist potency assessed by [35S]GTP-gammaS binding assay in C6 Glioma cells expressing cloned human delta opioid receptor. It is filed as functional, cell-based. The method, boiled down: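 Membranes expressing human δ-opioid receptors; agonism read as percent stimulation of [³⁵S]GTPγS binding against log molar ligand concentration. pEC₅₀ derived from three-parameter logistic curve fits.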
On the technique in general: GTPγS resists hydrolysis and so accumulates on activated G proteins.

In general, Ki refers to a measure of affinity in units of concentration, obtained from inhibition or displacement. Low readings indicate higher affinity, high ones lower affinity. The EC50 is the concentration that produces a half-maximal response. A higher EC50 goes with weaker potency.

Structures are written as SMILES.

T1 sequence (P41143 whole entry): as the sequence (P41143 whole entry, looked up) above
Kappa-type opioid receptor, sequence (P41145 whole entry): as the sequence (P41145 whole entry, looked up) above
Opioid receptors; mu & delta (Homo sapiens), sequence (P35372 whole entry, looked up): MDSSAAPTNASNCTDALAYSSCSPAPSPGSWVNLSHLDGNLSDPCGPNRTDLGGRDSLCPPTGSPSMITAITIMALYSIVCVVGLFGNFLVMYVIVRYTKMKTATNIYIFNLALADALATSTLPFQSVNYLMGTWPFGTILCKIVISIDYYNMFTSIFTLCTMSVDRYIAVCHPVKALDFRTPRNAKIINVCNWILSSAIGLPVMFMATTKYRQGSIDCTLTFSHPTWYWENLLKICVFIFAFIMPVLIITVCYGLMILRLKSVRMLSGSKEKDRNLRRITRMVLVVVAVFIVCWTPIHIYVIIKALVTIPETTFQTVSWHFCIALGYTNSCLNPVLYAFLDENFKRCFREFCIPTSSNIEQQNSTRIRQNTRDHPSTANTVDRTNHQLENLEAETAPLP
Opioid receptors; mu & delta (Homo sapiens), sequence (P41143 whole entry, looked up): as the sequence (P41143 whole entry, looked up) above
Mu-type opioid receptor, sequence (P35372 whole entry): as the sequence (P35372 whole entry, looked up) above

On to `O=C(Nc1ccccc1)N1CCC(c2ccccc2)(c2ncc[nH]2)CC1`, for which the results for the Ki (in test [1]; on Mu-type opioid receptor; in test [2]) were more than 465 nM, more than 465 nM and more than 4650 nM, respectively.
Consider `CS(=O)(=O)N1CCC(c2ccccc2)(c2nccn2Cc2ccccc2)CC1`, for which the Ki is 46 nM in test [1], more than 4650 nM on Mu-type opioid receptor and 2010 nM in test [2]. The results for the Ratio Ki in test [3] and in test [4] were more than 101 and 44, respectively.
For `O=C(Nc1ccccc1)N1CCC(c2ccccc2)(c2nccn2Cc2ccccc2)CC1`, the values for the Ki (in test [1]; on Mu-type opioid receptor; in test [2]) were 81 nM, more than 465 nM and 126 nM, respectively. The Ratio Ki in test [3] was more than 5.7; in test [4], 1.6. In test [5], the EC50 is 1480 nM.
For the compound `O=C(Nc1ccccc1)N1CCC(c2ccccc2)(c2nccn2C(=O)c2ccccc2)CC1`, the Ki in test [1] was 3700 nM; at Mu-type opioid receptor it was more than 4650 nM; in test [2], 1190 nM. The Ratio Ki was more than 1.2 in test [3] and 0.32 in test [4].
In the case of `COc1cccc(NC(=O)N2CCC(c3ccccc3)(c3nccn3Cc3ccccc3)CC2)c1`, the figures for the Ki (on Mu-type opioid receptor; in test [2]) were 1380 nM and 152 nM, respectively.
Turning to `c1ccc(Cn2ccnc2C2(c3ccccc3)CCN(c3nc4ccccc4s3)CC2)cc1`, the Ki was 73 nM in test [1] and more than 4650 nM at Mu-type opioid receptor. Besides, in test [3], the Ratio Ki was more than 63. In test [5], this compound had an EC50 of 26 nM.
With `O=C(Nc1ccccc1)N1CCC(c2ccccc2)(c2nccn2Cc2ccc(F)cc2)CC1`, the Ki was 203 nM in test [1], more than 4650 nM at Mu-type opioid receptor and 2160 nM in test [2]. For the same compound, the Ratio Ki in test [3] was more than 23; in test [4], 11.
Take `O=C(Nc1ccccc1F)N1CCC(c2ccccc2)(c2nccn2Cc2ccccc2)CC1`: the Ki on Mu-type opioid receptor worked out at 2520 nM; in test [2], 318 nM.
Turning to `NS(=O)(=O)N1CCC(c2ccccc2)(c2nccn2Cc2ccccc2)CC1`, the Ki in test [1] is 106 nM; at Mu-type opioid receptor, more than 4650 nM; in test [2] it was more than 4650 nM. Moreover, the Ratio Ki in test [3] and in test [4] was more than 44 in each case.
On to `O=C(Nc1ccccc1)N1CCC(c2ccccc2)(c2nccn2Cc2cccc(F)c2)CC1`, for which the Ki in test [1] was 128 nM; at Mu-type opioid receptor, more than 4650 nM; in test [2] it was 1880 nM. Moreover, the Ratio Ki in test [3] was more than 36; in test [4], 15.
Turning to `CC(c1ccccc1)n1ccnc1C1(c2ccccc2)CCN(C(=O)Nc2ccccc2)CC1` (configuration not stated), the inhibition constant (Ki) on Mu-type opioid receptor was 497 nM; in test [2], more than 465 nM.
For the compound `COc1ccccc1NC(=O)N1CCC(c2ccccc2)(c2nccn2Cc2ccccc2)CC1`, the Ki at Mu-type opioid receptor was more than 4650 nM; in test [2], 782 nM.
On to `O=C(Nc1ccccc1)N1CCC(c2ccccc2)(c2nccn2Cc2ccccn2)CC1`, for which the Ki is 3070 nM in test [1], 1420 nM at Mu-type opioid receptor and 46 nM in test [2]. Besides, the Ratio Ki in test [3] amounted to 0.46; in test [4] it was 0.015.
With `COc1ccc(NC(=O)N2CCC(c3ccccc3)(c3nccn3Cc3ccccc3)CC2)cc1`, the Ki in test [1] is 44 nM; on Mu-type opioid receptor it was more than 465 nM. The Ratio Ki in test [3] was more than 10.
Regarding `O=C(Nc1cccc(F)c1)N1CCC(c2ccccc2)(c2nccn2Cc2ccccc2)CC1`, the Ki (at Mu-type opioid receptor; in test [2]) was more than 4650 nM throughout.
Turning to `CN1CCN(C(=O)N2CCC(c3ccccc3)(c3nccn3Cc3ccccc3)CC2)CC1`, the inhibition constant Ki in test [1] was 161 nM; at Mu-type opioid receptor, more than 4650 nM; in test [2], 858 nM. Also, the Ratio Ki was more than 29 in test [3] and 5.3 in test [4].
In the case of `O=C(Nc1ccc(F)cc1)N1CCC(c2ccccc2)(c2nccn2Cc2ccccc2)CC1`, the Ki worked out at 97 nM in test [1], 1210 nM on Mu-type opioid receptor and 148 nM in test [2]. Moreover, the values for the Ratio Ki in test [3] and in test [4] were 12 and 1.5, respectively.
As for `c1ccc(Cn2ccnc2C2(c3ccccc3)CCN(c3nccs3)CC2)cc1`, the values for the Ki (in test [1]; at Mu-type opioid receptor; in test [2]) were 79 nM, more than 4650 nM and 2530 nM, respectively. For the same compound, the Ratio Ki in test [3] is more than 58; in test [4], 32. This compound also returned an EC50 in test [5] of 98 nM.
For the compound `CCNC(=O)N1CCC(c2ccccc2)(c2nccn2Cc2ccccc2)CC1`, the Ki at Mu-type opioid receptor is more than 4650 nM; in test [2] it was 242 nM.
`NC(=O)N1CCC(c2ccccc2)(c2nccn2Cc2ccccc2)CC1`: the Ki in test [1] is 99 nM; on Mu-type opioid receptor it was more than 4650 nM; in test [2], 334 nM. For the same compound, the Ratio Ki is more than 51 in test [3] and 3.4 in test [4].
For `CN(C(=O)N1CCC(c2ccccc2)(c2nccn2Cc2ccccc2)CC1)c1ccccc1`, the Ki on Mu-type opioid receptor is more than 4650 nM; in test [2], 397 nM.
As to `Cn1c(N2CCC(c3ccccc3)(c3nccn3Cc3ccccc3)CC2)nc2ccccc21`, the figures for the Ki (in test [1]; at Mu-type opioid receptor; in test [2]) were 138 nM, 235 nM and 40 nM, respectively. Besides, the Ratio Ki in test [3] stood at 1.7; in test [4], 0.29.
The matching figures for `COc1cccc(Cn2ccnc2C2(c3ccccc3)CCN(C(=O)Nc3ccccc3)CC2)c1`: 217 nM, 3250 nM, 2060 nM, 15 and 9.
Turning to `c1ccc(Cn2ccnc2C2(c3ccccc3)CCN(c3ncccn3)CC2)cc1`, the figures for the Ki (in test [1]; at Mu-type opioid receptor; in test [2]) were 18 nM, more than 4650 nM and 505 nM, respectively. The Ratio Ki in test [3] was more than 258; in test [4], 28. The compound also registered an EC50 in test [5] of 14 nM.
With `O=C(Nc1ccccc1)N1CCC(c2ccccc2)(c2nccn2Cc2ccccc2F)CC1`, the Ki was 428 nM at Mu-type opioid receptor and 116 nM in test [2].
Turning to `O=S(=O)(Nc1ccccc1)N1CCC(c2ccccc2)(c2nccn2Cc2ccccc2)CC1`, the values for the Ki (in test [1]; on Mu-type opioid receptor) were 3.2 nM and 980 nM, respectively. In addition, the midpoint of the response in test [5], the EC50, lay at 832 nM.
